Measurements of several laboratories.
Target: Proto-oncogene tyrosine-protein kinase ROS (ROS1, Homo sapiens, UniProt P08922)

Compound	test	conditions	quantity	value
CN1CC(Oc2cnc(C#N)cc2-c2ccn3nc(NC(=O)C4CC4)cc3c2)C1	enzyme activity, inhibitor	1 µM	inhibition	8%
O=C(N[C@H]1CCCCC/C=C\C2C[C@@]2(C(=O)O)NC(=O)[C@@H]2C[C@@H](Oc3ccncc3)CN2C1=O)OC1CCCC1 (stereo partly drawn)	cell-free assay, competition with immobilised ligand	1 µM	remaining binding	92%
Cc1ccc(C(=O)Nc2ccc(CN3CCN(C)CC3)c(C(F)(F)F)c2)cc1C#Cc1cnc2cccnn12	enzyme activity	23.5 nM	remaining activity	78%
CCN(CC)CCNC(=O)c1c(C)[nH]c(/C=C2\C(=O)Nc3ccc(F)cc32)c1C	enzyme activity, inhibitor	10 µM	inhibition	35%
COCCOc1nc(-c2ccc(Cl)nc2)nc2c1CN(C(=O)c1ncn3ccccc13)CC2	cell-free assay, competition with immobilised ligand	0.1 µM	remaining binding	100%
CC/C(=N\NC(=O)NCc1cccc(O)c1)c1ccc(O)c(C)c1O	enzyme activity, inhibitor	0.1 µM	inhibition	2.5%
Cc1ccc(Nc2nccc(N(C)c3ccc4c(C)n(C)nc4c3)n2)cc1S(N)(=O)=O	enzyme activity, inhibitor	10 µM	inhibition	13%
COc1cc2ncnc(Nc3ccc(Oc4ccccc4)cc3C)c2cc1OC	enzyme activity, inhibitor	1 µM	inhibition	4%
C[S+]([O-])c1ccc(-c2nc(-c3ccncc3)c(-c3ccc(F)cc3)[nH]2)cc1 (stereo not drawn)	cell-free assay	0.5 µM	remaining signal	94.4%
COc1cc(Cl)c(C(=O)N[C@@H](CN[C@H]2CC[C@@H](N)CC2)Cc2ccc(C#N)cc2)cc1-c1ccc(CN[C@H](C)c2ccc(C)cc2)o1	enzyme activity, inhibitor	1 µM	remaining activity	137%
CC(=O)N1CCC(c2ccc(C(=O)NC(=N)N)cc2C(F)(F)F)CC1	cell-free assay, competition with immobilised ligand	1 µM	remaining binding	100%
Cc1sc(C(=O)NC2COC2)cc1-n1cc(NC(=O)Nc2c(F)cccc2Cl)cn1	enzyme activity, inhibitor	10 µM	remaining activity	102%
CC1=C(C#N)C(c2ccc3c(c2)c(NC(=O)c2ccccc2C)nn3C)C(C#N)=C(C)N1	cell-free assay, competition with immobilised ligand	1 µM	remaining binding	100%
Nc1ncnc2occ(-c3ccc(NC(=O)Nc4cc(C(F)(F)F)ccc4F)cc3)c12	cell-free assay	20 µM	remaining signal	4.9%
CCCOc1ccc(OC)c(F)c1C(=O)c1ccc(C(=O)N[C@@H]2CNC[C@H]2NC(=O)c2ccc3[nH]ncc3c2)cc1	enzyme activity, inhibitor	10 µM	remaining activity	105%
CC(C)(C)c1nc(-c2cccc(NS(=O)(=O)c3c(F)cccc3F)c2F)c(-c2ccnc(N)n2)s1	enzyme activity, inhibitor, radiometric	1 µM	remaining activity	96%
COc1cc2nccc(Oc3ccc(NC(=O)c4c5n(n(-c6ccc(F)cc6)c4=O)CCCC5)cc3)c2cc1OC	enzyme activity, inhibitor	0.1 µM	inhibition	26%
CNCc1ccc(-c2cc(-c3nc(-c4ccc(S(=O)(=O)C(C)C)cc4)cnc3N)on2)cc1	enzyme activity, inhibitor	0.4 µM	inhibition	0%
CNC(=O)Nc1ccc2c(c1)[C@@]1(CC2)OC(=O)N(CC(=O)N(Cc2ccc(F)cc2)[C@@H](C)C(F)(F)F)C1=O	cell-free assay, competition with immobilised ligand	1 µM	remaining binding	87%
F[C@@H]1CCN(c2nccc(-c3cnn4ncccc34)n2)C1	binding	1 µM	remaining binding	88%
COc1cc2c(Nc3ccc(Br)cc3F)ncnc2cc1OCC1CCN(C)CC1	cell-free assay	0.5 µM	remaining signal	76.5%
CO[C@@H](C)c1c(Nc2ccc([C@@H](N(C)C(=O)C3CCS(=O)(=O)CC3)C(F)(F)F)cc2)cnc2cc(Cl)nn12	cell-free assay, competition with immobilised ligand	1 µM	remaining binding	82%
COc1ccc(COc2ccc(Cc3cnc(N)nc3N)cc2OC)cc1	cell-free assay	0.5 µM	remaining signal	99.9%
CCC(=O)N[C@@H]1CC[C@H](C(=O)N(C)c2ccc(-c3nc4ccccc4o3)cc2)C1	cell-free assay, competition with immobilised ligand	1 µM	remaining binding	100%
Cc1ccc(C(=O)NCc2ccsc2)cc1C#Cc1cn(C(C)C)c2ncnc(N)c12	enzyme activity, inhibitor	1 µM	activity vs control	92%
O=C1Nc2ccc(Cl)cc2C1=Cc1cc(Cl)c(O)c(Cl)c1	cell-free assay	0.5 µM	remaining signal	89.7%
O=C1NC(c2ccccn2)Sc2ccccc21 (stereo not drawn)	cell-free assay, competition with immobilised ligand	1 µM	remaining binding	95%
